Source: ChEMBL document CHEMBL2434823, “Design, synthesis and biological activities of some 7-aminocephalosporanic acid derivatives” (Eur J Med Chem, 2013)

Assays:
Type in all cases: functional
Conditions in all cases: read-out: IZ
Bacillus cereus = test: Antimicrobial activity against Bacillus cereus 702 Roma at 10 ug
Enterococcus faecalis = test: Antimicrobial activity against Enterococcus faecalis ATCC 29212 at 10 ug
Staphylococcus aureus = test: Antimicrobial activity against Staphylococcus aureus ATCC 25923 at 10 ug
Pseudomonas aeruginosa = test: Antimicrobial activity against Pseudomonas aeruginosa ATCC 43288 at 10 ug
[1] = system: Yersinia pseudotuberculosis; test: Antimicrobial activity against Yersinia pseudotuberculosis ATCC 911 at 10 ug
Method in brief: (§1)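 Compounds were dissolved in […] as 20.000 µg/mL stocks. Ampicillin (10 µg) was the reference antibacterial, and DMSO diluted 1:10 was the solvent control.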

Escherichia coli = test: Antimicrobial activity against Escherichia coli ATCC 25922 at 10 ug; method in brief: as §1

## CC1(C)S[C@@H]2[C@H](NC(=O)[C@H](N)c3ccccc3)C(=O)N2[C@H]1C(=O)O [AMPICILLIN]
Bacillus cereus
  zone of inhibition at 10 µg/disc: 15 mm
Enterococcus faecalis
  zone of inhibition at 10 µg/disc: 10 mm
Staphylococcus aureus
  zone of inhibition at 10 µg/disc: 35 mm
Pseudomonas aeruginosa
  zone of inhibition at 10 µg/disc: 18 mm
[1]
  zone of inhibition at 10 µg/disc: 18 mm
Escherichia coli
  zone of inhibition at 10 µg/disc: 10 mm
